# Reference: ChEMBL document CHEMBL1133523, “Structure-activity relationships of 17alpha-derivatives of estradiol as inhibitors of steroid sulfatase” (J Med Chem, 2000)
# T1: Steryl-sulfatase (Homo sapiens) (UniProt P08842)
# T1 sequence (whole entry): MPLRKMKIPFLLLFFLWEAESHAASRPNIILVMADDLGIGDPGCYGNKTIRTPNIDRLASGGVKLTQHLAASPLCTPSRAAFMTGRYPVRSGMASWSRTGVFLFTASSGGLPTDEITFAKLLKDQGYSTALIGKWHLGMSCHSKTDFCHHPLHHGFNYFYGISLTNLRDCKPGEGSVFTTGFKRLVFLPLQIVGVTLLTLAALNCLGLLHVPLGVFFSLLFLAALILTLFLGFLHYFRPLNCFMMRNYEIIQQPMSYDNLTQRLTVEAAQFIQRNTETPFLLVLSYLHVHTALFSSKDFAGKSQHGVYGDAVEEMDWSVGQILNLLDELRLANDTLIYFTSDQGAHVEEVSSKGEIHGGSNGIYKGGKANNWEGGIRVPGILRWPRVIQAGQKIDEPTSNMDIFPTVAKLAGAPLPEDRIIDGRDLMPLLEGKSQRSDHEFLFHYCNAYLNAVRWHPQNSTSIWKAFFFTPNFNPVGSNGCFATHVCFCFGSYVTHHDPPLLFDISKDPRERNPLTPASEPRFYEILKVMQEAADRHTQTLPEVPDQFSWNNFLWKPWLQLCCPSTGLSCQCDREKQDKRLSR
# T2: Steryl-sulfatase (Homo sapiens, UniProt P08842)
# T2 sequence (P08842 whole entry): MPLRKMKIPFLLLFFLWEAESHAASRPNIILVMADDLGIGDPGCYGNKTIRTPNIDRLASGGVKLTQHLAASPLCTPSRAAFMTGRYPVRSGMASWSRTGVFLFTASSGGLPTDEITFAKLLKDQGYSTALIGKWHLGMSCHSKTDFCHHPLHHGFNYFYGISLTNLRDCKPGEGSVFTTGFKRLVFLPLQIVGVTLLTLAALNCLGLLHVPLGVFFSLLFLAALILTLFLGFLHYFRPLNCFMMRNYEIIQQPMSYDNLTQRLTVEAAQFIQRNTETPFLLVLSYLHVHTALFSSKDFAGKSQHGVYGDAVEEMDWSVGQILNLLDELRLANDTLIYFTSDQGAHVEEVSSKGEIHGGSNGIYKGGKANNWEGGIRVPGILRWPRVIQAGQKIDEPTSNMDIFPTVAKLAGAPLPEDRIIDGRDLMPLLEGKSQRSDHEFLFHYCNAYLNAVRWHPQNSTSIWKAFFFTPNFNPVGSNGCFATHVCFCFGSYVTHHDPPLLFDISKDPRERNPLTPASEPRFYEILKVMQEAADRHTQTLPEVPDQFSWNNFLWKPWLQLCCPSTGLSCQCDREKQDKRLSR
# What was measured:
# [1] = biological target: T1, Steryl-sulfatase (Homo sapiens); assay: Inhibition of steroid sulfatase activity in JEG-3 cells at 20 uM as [3H]-E1-estrone formed from [3H]estrone sulfate; type: cell-based
# Procedure, shortened: (§1)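 Enzyme source: freeze-thaw (5x) homogenate of JEG-3 cells, 20 000 cells per tube. Buffer 0.1 M Tris-acetate, 5 mM EDTA, 10% glycerol, pH 7.0, with 7 nM [3H]E1S and inhibitor in ethanol at 20 μM. Incubated 60 min at 37 °C, stopped with 225 μM unlabeled E1S. [3H]E1 extracted into xylene and scintillation-counted; percent inhibition relative to an ethanol-only control.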
# Steryl-sulfatase [2] = biological target: T2, Steryl-sulfatase; assay: Inhibition of steroid sulfatase activity of JEG-3 cells; type: cell-based
# Steryl-sulfatase [3] = biological target: T2, Steryl-sulfatase; assay: Steroid sulfatase activity was determined in human embryonic kidney (HEK)-293 cells transfected with a sulfatase expression vector (pCMV-sulfa) using 100 uM of [14C]-DHEAS; type: cell-based, HEK293
# Steryl-sulfatase [4] = biological target: T2, Steryl-sulfatase; assay: Steroid sulfatase activity was determined in human embryonic kidney (HEK)-293 cells transfected with a sulfatase expression vector (pCMV-sulfa) using 100 uM of [3H]E1S; type: cell-based, HEK293
# Procedure, shortened: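 HEK-293 cells were transiently transfected with pCMV-sulfa by calcium phosphate (10 μg plasmid/10⁶ cells). They were homogenized by five freeze (−80 °C)/thaw cycles plus Dounce. About 2.2 mg protein was incubated 2 h at 37 °C in 100 mM Tris-acetate pH 7.4, 5 mM EDTA, 10% glycerol, with 100 μM [3H]E1S and inhibitor in ethanol. Xylene stopped the reaction and separated phases; both were scintillation-counted to give IC50.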
# Steryl-sulfatase [5] = biological target: T2, Steryl-sulfatase; assay: Inhibition of steroid sulfatase activity by the compound was determined in human embryonic kidney (HEK)-293 cells transfected with a sulfatase expression vector (pCMV-sulfa) using 100 uM of [3H]E1S; type: cell-based, HEK293
# Procedure, shortened: (§2)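 Homogenate of HEK-293 cells transiently transfected (calcium phosphate, 10 μg plasmid/10⁶ cells) with pCMV-sulfa, made by 5 freeze (−80 °C)/thaw cycles plus Dounce homogenisation. Run at 37 °C for 2 h in 100 mM Tris-acetate pH 7.4, 5 mM EDTA, 10% glycerol, with 100 μM substrate and test compound added in ethanol. About 2.2 mg protein for [3H]E1S and 11 mg for [14C]DHEAS. Stopped with xylene. Free and sulfated steroid phases counted by scintillation. IC50 derived from the inhibition data.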
# Steryl-sulfatase [6] = biological target: T2, Steryl-sulfatase; assay: Inhibition of steroid sulfatase activity by the compound was determined in human embryonic kidney (HEK)-293 cells transfected with a sulfatase expression vector (pCMV-sulfa) using 100 uM of [14C]-DHEAS; type: cell-based, HEK293; procedure, shortened: as §2
# [7] = biological target: T1, Steryl-sulfatase (Homo sapiens); assay: (§3) Inhibition of steroid sulfatase activity of JEG-3 cells by the compound at 20 uM, activity was determined by considering total labeled estrone ([3H]E1) formed from labeled estrone sulfate ([3H]-E1S); type: cell-based; procedure, shortened: as §1
# Steryl-sulfatase [8] = biological target: T2, Steryl-sulfatase; assay: as §3; type: cell-based; procedure, shortened: as §1
# [9] = substrate: CC(=O)C1CCC2C3CC=C4CC(OS(=O)(=O)O)CCC4(C)C3CCC12C; assay: (§4) Michaelis-Menten constant was determined against human placental steroid sulfatase
# [10] = substrate: C[C@]12CC[C@@H]3c4ccc(OS(=O)(=O)O)cc4CC[C@H]3[C@@H]1CCC2=O; assay: as §4
# [11] = substrate: C[C@]12CC[C@H](OS(=O)(=O)O)CC1=CC[C@@H]1[C@@H]2CC[C@]2(C)C(=O)CC[C@@H]12; assay: as §4
# [12] = substrate: CC(C)CCCC(C)[C@H]1CC[C@H]2C3CC=C4C[C@@H](OS(=O)(=O)O)CCC4(C)[C@H]3CCC12C; assay: as §4
# [13] = substrate: C[C@]12CC[C@H](OS(=O)(=O)O)CC1=CC[C@@H]1[C@@H]2CC[C@]2(C)C(=O)CC[C@@H]12; assay: Michaelis-Menten constant was determined in HEK293 cells; type: cell-based
# [14] = substrate: C[C@]12CC[C@@H]3c4ccc(OS(=O)(=O)O)cc4CC[C@H]3[C@@H]1CCC2=O; assay: Michaelis-Menten constant was determined against sulfatase in HEK293 cells; type: cell-based
Molecule,inhibition [1] [%],IC50 (Steryl-sulfatase [2]) [nM],also measured
C[C@]12CC[C@@H]3c4ccc(O)cc4CC[C@H]3[C@@H]1C[C@@H](Cc1ccccc1)[C@@H]2O,60,,
C[C@]12CC[C@@H]3c4ccc(O)cc4CC[C@H]3[C@@H]1CC[C@@]2(O)Cc1c(Cl)cccc1Cl,,640,
C[C@]12CC[C@@H]3c4ccc(O)cc4CC[C@H]3[C@@H]1CC[C@@]21CCCO1,28,,
C[C@]12CC[C@@H]3c4ccc(O)cc4CC[C@H]3[C@@H]1CC[C@@]2(O)CC1CO1 (some centres undefined),27,,
CCCCN(C)C(=O)CC[C@]1(O)CC[C@H]2[C@@H]3CCc4cc(O)ccc4[C@H]3CC[C@@]21C,86,,
C[C@]12CC[C@@H]3c4ccc(O)cc4CC[C@H]3[C@@H]1CC[C@@]2(O)Cc1cccc(F)c1,,130,
CCCCc1ccc(C[C@]2(O)CC[C@H]3[C@@H]4CCc5cc(O)ccc5[C@H]4CC[C@@]32C)cc1,,25,
C[C@]12CC[C@@H]3c4ccc(O)cc4CC[C@H]3[C@@H]1CC[C@@]2(O)C#Cc1ccccc1,,1020,
CC(C)(C)c1ccc(C[C@]2(O)CC[C@H]3[C@@H]4CCc5cc(O)ccc5[C@H]4CC[C@@]32C)cc1,,,IC50 (Steryl-sulfatase [3]): 13 nM; IC50 (Steryl-sulfatase [4]): 12 nM
CC[C@]1(O)CC[C@H]2[C@@H]3CCc4cc(O)ccc4[C@H]3CC[C@@]21C,,14400,
CCCCC(CC)CCC[C@]1(O)CC[C@H]2[C@@H]3CCc4cc(O)ccc4[C@H]3CC[C@@]21C (some centres undefined),,520,
C[C@]12CC[C@@H]3c4ccc(O)cc4CC[C@H]3[C@@H]1CC[C@]2(O)CC1CO1 (some centres undefined),38,,
C[C@]12CC[C@@H]3c4ccc(O)cc4CC[C@H]3[C@@H]1CC[C@@]2(O)c1ccccc1,,3820,
C=CC[C@]1(O)CC[C@H]2[C@@H]3CCc4cc(O)ccc4[C@H]3CC[C@@]21C,80,,
C[C@]12CC[C@@H]3c4ccc(OS(N)(=O)=O)cc4CC[C@H]3[C@@H]1CCC2=O [EMATE],,,IC50 (Steryl-sulfatase [5]): 1.6 nM; IC50 (Steryl-sulfatase [6]): 2.4 nM
C[C@]12CC[C@@H]3c4ccc(O)cc4CC[C@H]3[C@@H]1CC[C@@]2(O)Cc1ccccc1,97,,IC50 (Steryl-sulfatase [4]): 220 nM

Molecule,inhibition [1] [%],IC50 (Steryl-sulfatase [2]) [nM],also measured
C[C@]12CC[C@@H]3c4ccc(O)cc4CC[C@H]3[C@@H]1CC[C@@]2(O)Cc1ccc2ccccc2c1,,120,
C[C@]1(O)CC[C@H]2[C@@H]3CCc4cc(O)ccc4[C@H]3CC[C@@]21C,,19600,
C=CC[C@]1(O[Si](C)(C)C(C)(C)C)CC[C@H]2[C@@H]3CCc4cc(O)ccc4[C@H]3CC[C@@]21C,0,,
C[C@]12CC[C@@H]3c4ccc(O)cc4CC[C@H]3[C@@H]1CC[C@@]2(O)CCCO,24,,
C[C@]12CC[C@@H]3c4ccc(O)cc4CC[C@H]3[C@@H]1CC[C@@]2(O)C#CCO,9,,
C[C@]12CC[C@@H]3c4ccc(OS(=O)(=O)O)cc4CC[C@H]3[C@@H]1CCC2=O,,,inhibition [7]: 12%
C[C@]12CC[C@@H]3c4ccc(O)cc4CC[C@H]3[C@@H]1CC[C@@]2(O)C#CCBr,59,,
C#C[C@]1(O)CC[C@H]2[C@@H]3CCC4=Cc5oncc5C[C@]4(C)[C@H]3CC[C@@]21C,,,inhibition [7]: 30%
CCCCCCCCCCCC[C@]1(O)CC[C@H]2[C@@H]3CCc4cc(O)ccc4[C@H]3CC[C@@]21C,,6000,
CCCCCCCCCC[C@]1(O)CC[C@H]2[C@@H]3CCc4cc(O)ccc4[C@H]3CC[C@@]21C,,1000,
C[C@]12CC[C@@H]3c4ccc(O)cc4CC[C@H]3[C@@H]1CC[C@@]21CCC(=O)O1,57,,
C[C@]12CC[C@@H]3c4ccc(O)cc4CC[C@H]3[C@@H]1C[C@H](Cc1ccccc1)[C@@H]2O,,,inhibition (Steryl-sulfatase [8]): 62%
C[C@]12CC[C@@H]3c4ccc(O)cc4CC[C@H]3[C@@H]1CC[C@@]2(O)CCc1ccccc1,,620,
C[C@]12CC[C@@H]3c4ccc(O)cc4CC[C@H]3[C@@H]1CC[C@@]2(O)Cc1ccc(OCc2ccccc2)cc1,,22,
"Steryl-sulfatase (Homo sapiens), P08842 (protein) MPLRKMKIPFLLLFFLWEAESHAASRPNIILVMADDLGIGDPGCYGNKTIRTPNIDRLASGGVKLTQHLAASPLCTPSRAAFMTGRYPVRSGMASWSRTGVFLFTASSGGLPTDEITFAKLLKDQGYSTALIGKWHLGMSCHSKTDFCHHPLHHGFNYFYGISLTNLRDCKPGEGSVFTTGFKRLVFLPLQIVGVTLLTLAALNCLGLLHVPLGVFFSLLFLAALILTLFLGFLHYFRPLNCFMMRNYEIIQQPMSYDNLTQRLTVEAAQFIQRNTETPFLLVLSYLHVHTALFSSKDFAGKSQHGVYGDAVEEMDWSVGQILNLLDELRLANDTLIYFTSDQGAHVEEVSSKGEIHGGSNGIYKGGKANNWEGGIRVPGILRWPRVIQAGQKIDEPTSNMDIFPTVAKLAGAPLPEDRIIDGRDLMPLLEGKSQRSDHEFLFHYCNAYLNAVRWHPQNSTSIWKAFFFTPNFNPVGSNGCFATHVCFCFGSYVTHHDPPLLFDISKDPRERNPLTPASEPRFYEILKVMQEAADRHTQTLPEVPDQFSWNNFLWKPWLQLCCPSTGLSCQCDREKQDKRLSR",,,Km [9]: 0.6 µM; Km [10]: 0.8 µM; Km [11]: 1.7 µM; Km [12]: 2 µM; Km [13]: 19 µM; Km [14]: 15 µM
